The record followed here is PubChem BioAssay.

A short description of experiment [1]: Her2 expression decrease, cell viability multiplex – SKBR3 breast tumor cells, AlphaScreen, ATP viability, primary screen (AID 461;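 active = Her2 level under about 52% in both replicate screens, with viability over 70% of control, limit read from the data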;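 for Her2 level: lower value means less Her2 protein in the cells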;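 for viability: percent of carrier control wells set as 100% viability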). The following applies: SKBR3 Her2 protein level, 18-24 h, measured here: SKBR3 viability, ATP luminescence, at 10 µM. Background: Alpha assays give light when donor and acceptor beads are brought close together.
The target of experiment [2] is Receptor tyrosine-protein kinase erbB-2 (Homo sapiens) (UniProt P04626). Described as above. The following applies: 18-24 h, at 10 µM, stronger effect = lower value.
A short description of experiment [3]: reduced viability of SK-BR-3 breast cancer cells – cell-based, 24 h, human, pilot screen (AID 572).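 Note: compound exposure lasted between 18 and 24 h rather than exactly 24 h; 100% = carrier-treated control wells.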 The following applies: SK-BR-3 viability, CellTiter-Glo luminescence, at 10 µM, stronger effect = lower value. (ATP-based viability assays read luminescence as a measure of living cells.)
Experiment [4] can be described thus: HUVEC growth inhibition – cell-based, human, primary screen (AID 575;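 active = viability at or below 30% in both replicate assays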;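 note: 100% = median of untreated cell wells with 0.1% DMSO on each plate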). The following applies: HUVEC proliferation, CellTiter-Glo luminescence, 72 h; at 10 µM; stronger effect = lower value. In short, it runs like this: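 System – primary HUVEC, no more than 12 passages · Medium – Low-serum (2% FBS) EBM, supplemented · Times – 72 h exposure, 37 °C, 5% CO2, 30 min RT equilibration · Measured by – luminescent ATP assay · Read-out – % viability relative to median vehicle-well signal on each plate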

A short description of experiment [5]: H69AR cell proliferation blockers – human, duplicate replicates, primary screen (AID 580;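 active = viability at or under a set limit in both replicates, limit being median viability minus 3 SD, cut at about 48% in these data, passing the limit was not always enough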;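 note: 100% = mean luminescence of untreated wells and 0% = no signal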). Conditions: H69AR lung tumor cells viability, ATP luminescence, 72 h; at 10 µM; stronger effect = lower value.
The nature of experiment [6]: MRP1 drug-resistance reversers in H69AR cells – cell-based, doxorubicin co-treatment, pilot screen (AID 601;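 active = viability loss from added drug above about 55%, and viability with drug at most 40%, in both replicates, limit read from the data, passing the limit was not always enough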). Conditions: CellTiter-Glo, 72 h, at 10 µM; for differential viability (reversal): stronger effect = higher value.
Experiment [7] is described as follows: yeast transport mutant growth inhibition pilot in 384-well plates, post-Golgi transport modulator project (AID 636; in the data active = inhibition above about 31%). Conditions: absorbance 615 nm, about 18 h, stronger effect = higher value.
Experiment [8] can be described thus: growth suppression of yeast trafficking mutant, preliminary HTS, modulators of trafficking downstream of Golgi apparatus project, 1536-format plate, OD 615 nm (AID 637; in the data active = inhibition above about 30%). The following applies: yeast transport mutant growth, absorbance 615 nm, 18 h; stronger effect = higher value.
[9] abbreviates: H69AR cells + 2 uM doxorubicin, measured here: viability with 2 uM doxorubicin, stronger effect = lower value.
Setting [10] is: H69AR cells, compound alone cytotoxicity.

SMILES strings stand for the structures. Active and inactive are the calls of the source.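 Rule for the calls, unless noted: active = viability at or below 10% of carrier control in both of two separate runs; inconclusive = viability at or below 10% in only one of the two runs; inactive = the rest.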

Receptor tyrosine-protein kinase erbB-2 (Homo sapiens), sequence (P04626 whole entry, looked up): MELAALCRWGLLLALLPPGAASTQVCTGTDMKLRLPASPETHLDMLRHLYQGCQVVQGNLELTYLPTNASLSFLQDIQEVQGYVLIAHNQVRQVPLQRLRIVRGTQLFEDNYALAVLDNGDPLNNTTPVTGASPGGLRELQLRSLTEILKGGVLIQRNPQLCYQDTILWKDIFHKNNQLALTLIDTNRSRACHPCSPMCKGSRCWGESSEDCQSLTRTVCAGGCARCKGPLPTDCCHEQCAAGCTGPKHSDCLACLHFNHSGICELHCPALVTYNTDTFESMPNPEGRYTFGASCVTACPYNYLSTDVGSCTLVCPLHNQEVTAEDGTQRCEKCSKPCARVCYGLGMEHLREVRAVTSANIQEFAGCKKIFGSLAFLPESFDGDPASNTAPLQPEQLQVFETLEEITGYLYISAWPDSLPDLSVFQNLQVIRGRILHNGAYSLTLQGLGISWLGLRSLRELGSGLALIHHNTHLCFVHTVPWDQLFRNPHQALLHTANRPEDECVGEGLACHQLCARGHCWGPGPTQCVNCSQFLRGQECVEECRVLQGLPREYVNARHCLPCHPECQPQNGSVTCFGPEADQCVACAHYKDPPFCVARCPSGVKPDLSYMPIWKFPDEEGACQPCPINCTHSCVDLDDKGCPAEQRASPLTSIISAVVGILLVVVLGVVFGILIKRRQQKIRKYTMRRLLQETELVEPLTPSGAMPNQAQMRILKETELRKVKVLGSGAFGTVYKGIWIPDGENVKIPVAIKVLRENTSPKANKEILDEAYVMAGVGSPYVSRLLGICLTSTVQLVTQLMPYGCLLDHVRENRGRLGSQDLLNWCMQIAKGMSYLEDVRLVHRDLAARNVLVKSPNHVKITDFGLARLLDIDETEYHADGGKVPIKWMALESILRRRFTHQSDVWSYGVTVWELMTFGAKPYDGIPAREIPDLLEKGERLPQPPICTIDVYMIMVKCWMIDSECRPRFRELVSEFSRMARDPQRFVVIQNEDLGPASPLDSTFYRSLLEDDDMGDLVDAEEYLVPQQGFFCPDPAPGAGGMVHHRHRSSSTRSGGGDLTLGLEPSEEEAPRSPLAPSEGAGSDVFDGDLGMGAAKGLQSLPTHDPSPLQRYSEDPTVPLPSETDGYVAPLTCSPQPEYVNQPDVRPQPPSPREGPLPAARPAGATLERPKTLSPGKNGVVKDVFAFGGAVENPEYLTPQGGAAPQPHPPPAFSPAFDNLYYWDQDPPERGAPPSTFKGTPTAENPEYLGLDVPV

As a reminder, the viability is a read-out of living cells in per cent, often relative to untreated cells. What is called inhibition is the relative decrease from the control value, in per cent. Turning to `Fc1cccc2sc(Nc3nnc(-c4ccco4)o3)nc12`, the viability in experiment [1] is 109%; in experiment [3] it was 109% (inactive); in experiment [4] it was 57.3% (inactive); in experiment [5] it was 41.2% (active); in experiment [6] (setting [9]) it was 62.6%; in experiment [6] (setting [10]), 41.2%. Further, in experiment [2], the Her2 level is 37% (active). In addition, in experiment [6] (H69AR cells + 2 uM doxorubicin), the differential viability (reversal) was -21.4% (inactive). The inhibition in experiment [7] was -0.4% (inactive); in experiment [8], 0% (inactive).
Take `COc1ccc(CNS(=O)(=O)c2ccc3oc(C(=O)O)c(C)c3c2)cc1`: the viability is 103% in experiment [1]; 103% (inactive) in experiment [3]; 111% (inactive) in experiment [4]; 92.2% (inactive) in experiment [5]; 91.6% in experiment [6] (setting [9]); 92.2% in experiment [6] (setting [10]). Besides, the Her2 level in experiment [2] was 93% (inactive). The differential viability (reversal) in experiment [6] (H69AR cells + 2 uM doxorubicin) was 0.665% (inactive). For the same compound, the inhibition in experiment [7] was -3.64% (inactive); in experiment [8] it was -2.46% (inactive).
Take `CCCOc1ccccc1NC(=O)c1ccc(N)cc1`: the viability in experiment [1] was 95%; in experiment [3], 95% (inactive); in experiment [4], 100% (inactive); in experiment [5] it was 98.2% (inactive); in experiment [6] (setting [9]), 90.6%; in experiment [6] (setting [10]), 98.2%. The Her2 level in experiment [2] was 84% (inactive). Moreover, in experiment [6] (H69AR cells + 2 uM doxorubicin), the differential viability (reversal) was 7.58% (inactive). Moreover, the inhibition is -5.53% (inactive) in experiment [7] and -2.17% (inactive) in experiment [8].
For the compound `O=C(CCCn1c(=S)[nH]c2cc3c(cc2c1=O)OCO3)N1CCN(c2ccccc2F)CC1`, the viability in experiment [1] is 77%; in experiment [3], 77% (inactive); in experiment [4], 68% (inactive); in experiment [5], 83.7% (inactive); in experiment [6] (setting [9]), 93.6%; in experiment [6] (setting [10]) it was 83.7%. In addition, the Her2 level in experiment [2] was 95% (inactive). In addition, the differential viability (reversal) in experiment [6] (H69AR cells + 2 uM doxorubicin) is -9.88% (inactive). The inhibition was -4.32% (inactive) in experiment [7] and -2.95% (inactive) in experiment [8].
As for `CCN(CC)c1ccc2c(C)c(-c3ccc(N)cc3)c(=O)oc2c1`, the viability is 96.5% in experiment [1]; 96.5% (inactive) in experiment [3]; 60.4% (inactive) in experiment [4]; 61.8% (inactive) in experiment [5]; 71.6% in experiment [6] (setting [9]); 61.8% in experiment [6] (setting [10]). Also, the Her2 level in experiment [2] was 84.5% (inactive). For the same compound, the differential viability (reversal) in experiment [6] (H69AR cells + 2 uM doxorubicin) is -9.77% (inactive). For the same compound, the inhibition is -7.33% (inactive) in experiment [7] and 12.3% (inactive) in experiment [8].
As to `O=C(c1cccs1)c1cn(CC(=O)N2CCc3ccccc3C2)c2ccccc12`, the viability is 93% in experiment [1]; 93% (inactive) in experiment [3]; 86.1% (inactive) in experiment [4]; 86.9% (inactive) in experiment [5]; 79.5% in experiment [6] (setting [9]); 86.9% in experiment [6] (setting [10]). Further, the Her2 level in experiment [2] was 108% (inactive). Moreover, the differential viability (reversal) in experiment [6] (H69AR cells + 2 uM doxorubicin) was 7.43% (inactive). Further, the figures for the inhibition in experiment [7] and in experiment [8] were -6.13% (inactive) and 1.45% (inactive), respectively.
In the case of `COc1ccccc1N1CCN(S(=O)(=O)CC23CCC(CC2=O)C3(C)C)CC1` (stereo not given), the viability in experiment [1] was 102%; in experiment [3], 102% (inactive); in experiment [4], 76.9% (inactive); in experiment [5], 84.5% (inactive); in experiment [6] (setting [9]), 83.6%; in experiment [6] (setting [10]), 84.5%. Besides, in experiment [2], the Her2 level was 94% (inactive). Further, in experiment [6] (H69AR cells + 2 uM doxorubicin), the differential viability (reversal) is 0.875% (inactive). For the same compound, the inhibition was -0.52% (inactive) in experiment [7] and -3.67% (inactive) in experiment [8].
In the case of `COc1ccccc1NS(=O)(=O)c1ccc(OC)c(OC)c1`, the viability in experiment [1] was 86%; in experiment [3], 86% (inactive); in experiment [4], 91.6% (inactive); in experiment [5], 99.8% (inactive); in experiment [6] (setting [9]), 103%; in experiment [6] (setting [10]), 99.8%. In addition, the Her2 level in experiment [2] is 85% (inactive). Also, the differential viability (reversal) in experiment [6] (H69AR cells + 2 uM doxorubicin) is -3.15% (inactive). Also, the results for the inhibition in experiment [7] and in experiment [8] were -6.62% (inactive) and 6.56% (inactive), respectively.
As for `Cc1n[nH]c(C)c1S(=O)(=O)Nc1ccc2c(c1)OCCO2`, the viability in experiment [1] was 93%; in experiment [3], 93% (inactive); in experiment [4], 104% (inactive); in experiment [5], 104% (inactive); in experiment [6] (setting [9]), 89.3%; in experiment [6] (setting [10]), 104%. Moreover, the Her2 level in experiment [2] is 98.5% (inactive). Besides, the differential viability (reversal) in experiment [6] (H69AR cells + 2 uM doxorubicin) is 14.9% (inactive). In addition, the inhibition in experiment [7] is -3.42% (inactive); in experiment [8], -4.29% (inactive).
Take `CCOC(=O)COc1ccc(S(=O)(=O)N2CCc3ccccc3C2)cc1`: the viability in experiment [1] was 111%; in experiment [3], 111% (inactive); in experiment [4], 9.96% (active); in experiment [5] it was 96.7% (inactive); in experiment [6] (setting [9]), 83%; in experiment [6] (setting [10]), 96.7%. The Her2 level in experiment [2] is 102% (inactive). Further, the differential viability (reversal) in experiment [6] (H69AR cells + 2 uM doxorubicin) is 13.7% (inactive). Also, the results for the inhibition in experiment [7] and in experiment [8] were -1.97% (inactive) and 0.65% (inactive), respectively.
In the case of `CCOc1cc(C2NC(=O)N(C)C(C)=C2C(=O)OC)cc(Br)c1O` (stereo not given), the viability was 112% in experiment [1]; 112% (inactive) in experiment [3]; 69.9% (inactive) in experiment [4]; 93.8% (inactive) in experiment [5]; 72.6% in experiment [6] (setting [9]); 93.8% in experiment [6] (setting [10]). Moreover, in experiment [2], the Her2 level is 79.5% (inactive). In addition, in experiment [6] (H69AR cells + 2 uM doxorubicin), the differential viability (reversal) is 21.3% (inactive). The inhibition in experiment [7] is -4.73% (inactive); in experiment [8], 4.44% (inactive).
Consider `CCN(CC)c1nc2cc(OC)ccc2cc1C#N`, for which the viability in experiment [1] was 104%; in experiment [3], 104% (inactive); in experiment [4], 86.1% (inactive); in experiment [5], 68.2% (inactive); in experiment [6] (setting [9]), 82.3%; in experiment [6] (setting [10]) it was 68.2%. In experiment [2], the Her2 level was 80.5% (inactive). The differential viability (reversal) in experiment [6] (H69AR cells + 2 uM doxorubicin) was -14.1% (inactive). In addition, the figures for the inhibition in experiment [7] and in experiment [8] were -2.86% (inactive) and -5.24% (inactive), respectively.
`O=C(CNS(=O)(=O)c1ccccc1)NCc1ccccn1`: the viability was 84% in experiment [1]; 84% (inactive) in experiment [3]; 96.2% (inactive) in experiment [4]; 102% (inactive) in experiment [5]; 93.2% in experiment [6] (setting [9]); 102% in experiment [6] (setting [10]). Besides, the Her2 level in experiment [2] is 76.5% (inactive). Further, in experiment [6] (H69AR cells + 2 uM doxorubicin), the differential viability (reversal) is 8.75% (inactive). The inhibition in experiment [7] was -2.27% (inactive); in experiment [8], 1.45% (inactive).
Turning to `CCOc1ccccc1C1CC(=O)Nc2cc3c(cc21)OCO3` (stereo not given), the viability in experiment [1] was 110%; in experiment [3], 110% (inactive); in experiment [4] it was 31% (inactive); in experiment [5], 23.7% (active); in experiment [6] (setting [9]), 60.9%; in experiment [6] (setting [10]) it was 23.7%. Moreover, the Her2 level in experiment [2] is 83.5% (inactive). The differential viability (reversal) in experiment [6] (H69AR cells + 2 uM doxorubicin) is -37.2% (inactive). Moreover, the inhibition in experiment [7] was -4.61% (inactive); in experiment [8], 8.17% (inactive).
For `COc1cccc(N(C(=O)c2ccco2)C(C(=O)NC2CCCC2)c2ccc(N(C)C)cc2)c1` (stereo not given), the viability was 98% in experiment [1]; 98% (inactive) in experiment [3]; 97.5% (inactive) in experiment [4]; 91.8% (inactive) in experiment [5]; 77.2% in experiment [6] (setting [9]); 91.8% in experiment [6] (setting [10]). In addition, the Her2 level in experiment [2] is 92.5% (inactive). Also, the differential viability (reversal) in experiment [6] (H69AR cells + 2 uM doxorubicin) is 14.6% (inactive). In addition, the values for the inhibition in experiment [7] and in experiment [8] were -5.45% (inactive) and -2.13% (inactive), respectively.
For `Cc1ccc(-n2nnnc2SCC(=O)N2CCc3ccccc3C2)cc1`, the viability was 113% in experiment [1]; 113% (inactive) in experiment [3]; 99.9% (inactive) in experiment [4]; 82.1% (inactive) in experiment [5]; 90.8% in experiment [6] (setting [9]); 82.1% in experiment [6] (setting [10]). Besides, in experiment [2], the Her2 level is 82.5% (inactive). Further, the differential viability (reversal) in experiment [6] (H69AR cells + 2 uM doxorubicin) is -8.77% (inactive). Further, the inhibition was -2.5% (inactive) in experiment [7] and 0.48% (inactive) in experiment [8].
